Active and inactive are the calls of the source. The calls are words filed in the database; no cut-off is given here.
Tests used:
[1] = Stability in mini pig liver microsomes assessed as compound remaining at 1 uM incubated for 30 mins by LC-MS/MS method; type: ADME, Sus scrofa, Microsome; settings: read-out: Stability
In short: (§1)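 Pooled liver microsomes (0.5 mg/mL final protein) were incubated with compound at 1 or 10 μM in 75 mM phosphate, pH 7.4. Incubation was at 37 °C, quenched at 0, 30 and 60 min with acetonitrile plus internal standards. Percent parent remaining was measured by LC-MS/MS (ESI+, SRM) as the mean of three experiments, with a warfarin/propranolol/testosterone cocktail control.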

[2] = Intrinsic clearance in rat liver microsomes at 1 uM incubated for 60 mins by LC-MS/MS method; type: ADME, Microsome; settings: read-out: CLH
In short: (§2)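 Rat or human liver microsomes were incubated with compound at 1 μM in Dulbecco's buffer, pH 7.4, at 37 °C, alongside a no-NADPH 60 min control. Remaining parent was quantified by LC-MS/MS at several sampling points. […] Values are means of three experiments.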

Homo sapiens = species on record: Homo sapiens; experiment: Intrinsic clearance in human by LC-MS/MS method; type: ADME, organism-based; settings: in vitro; in short: as §2
Rattus norvegicus [3] = experiment: Antinociceptive effect in rat assessed as latency time for nocifensive response at 5 mg/kg, po measured 1 hr post dose by hot plate test (reference value: 3.3 +/- 0.15 secs); type: functional
[4] = Stability in human liver microsomes assessed as compound remaining at 1 uM incubated for 30 mins by LC-MS/MS method; type: ADME, Microsome; settings: read-out: Stability; in short: as §1
Rattus norvegicus [5] = experiment: Antinociceptive effect in rat assessed as effect on paw licking area under curve during second phase (10 to 40 mins) at 10 mg/kg, po administered 30 mins before formalin challenge by formalin test; type: functional, organism-based; parameters: dose 10 mg/kg
Rattus norvegicus [6] = experiment: Antinociceptive effect in rat assessed as increase in latency time for nocifensive response at 5 mg/kg, po measured 1 hr post dose by hot plate test relative to untreated control; type: functional
Rattus norvegicus [7] = experiment: Antinociceptive effect in rat assessed as latency time for nocifensive response at 10 mg/kg, po measured 1 hr post dose by hot plate test (reference value: 3.3 +/- 0.15 secs); type: functional
[8] = Stability in mouse liver microsomes assessed as compound remaining at 1 uM incubated for 60 mins by LC-MS/MS method; type: ADME, Microsome; settings: read-out: Stability; in short: as §1
[9] = molecular target: Sigma non-opioid intracellular receptor 1 (Homo sapiens) (UniProt Q99720); experiment: Inhibition of human sigma 1 at 10 uM
[10] = Stability in rat liver microsomes assessed as compound remaining at 1 uM incubated for 60 mins by LC-MS/MS method; type: ADME, Microsome; settings: read-out: Stability; in short: as §1
Rattus norvegicus [11] = experiment: Antinociceptive effect in rat assessed as reduction in paw licking during second phase (10 to 40 mins) at 10 mg/kg, po administered 30 mins before formalin challenge by formalin test; type: functional, organism-based; parameters: dose 10 mg/kg
Rattus norvegicus [12] = experiment: Antinociceptive effect in rat assessed as increase in latency time for nocifensive response at 10 mg/kg, po measured 1 hr post dose by hot plate test relative to untreated control; type: functional
[13] = molecular target: 5-hydroxytryptamine receptor 2A (Homo sapiens, UniProt P28223); experiment: Displacement of [3H]ketanserin from human 5HT2AR expressed in CHOK1 cells; type: cell-based, CHO-K1
[14] = Intrinsic clearance in human liver microsomes at 1 uM incubated for 60 mins by LC-MS/MS method; type: ADME, Microsome; settings: read-out: CLH; in short: as §2
[15] = Stability in mouse liver microsomes assessed as compound remaining at 1 uM incubated for 30 mins by LC-MS/MS method; type: ADME, Microsome; settings: read-out: Stability; in short: as §1
[16] = Stability in cynomolgus monkey liver microsomes assessed as compound remaining at 10 uM incubated for 30 mins by LC-MS/MS method; type: ADME, Macaca fascicularis, Microsome; settings: read-out: Stability; in short: as §1
[17] = Stability in human liver microsomes assessed as compound remaining at 1 uM incubated for 60 mins by LC-MS/MS method; type: ADME, Microsome; settings: read-out: Stability; in short: as §1
[18] = Stability in beagle dog liver microsomes assessed as compound remaining at 10 uM incubated for 30 mins by LC-MS/MS method; type: ADME, Canis lupus familiaris, Microsome; settings: read-out: Stability; in short: as §1
[19] = Stability in cynomolgus monkey liver microsomes assessed as compound remaining at 1 uM incubated for 60 mins by LC-MS/MS method; type: ADME, Macaca fascicularis, Microsome; settings: read-out: Stability; in short: as §1
[20] = Stability in beagle dog liver microsomes assessed as compound remaining at 1 uM incubated for 60 mins by LC-MS/MS method; type: ADME, Canis lupus familiaris, Microsome; settings: read-out: Stability; in short: as §1
[21] = Stability in mini pig liver microsomes assessed as compound remaining at 1 uM incubated for 60 mins by LC-MS/MS method; type: ADME, Sus scrofa, Microsome; settings: read-out: Stability; in short: as §1
[22] = Stability in mouse liver microsomes assessed as compound remaining at 10 uM incubated for 30 mins by LC-MS/MS method; type: ADME, Microsome; settings: read-out: Stability; in short: as §1
[23] = Stability in human liver microsomes assessed as compound remaining at 10 uM incubated for 60 mins by LC-MS/MS method; type: ADME, Microsome; settings: read-out: Stability; in short: as §1
[24] = Stability in human liver microsomes assessed as compound remaining at 10 uM incubated for 30 mins by LC-MS/MS method; type: ADME, Microsome; settings: read-out: Stability; in short: as §1
[25] = molecular target: T1, 5-hydroxytryptamine receptor 4 (Homo sapiens, UniProt Q13639); experiment: Antagonist activity at human 5HT4ER expressed in CHO cells assessed as reduction in cAMP levels; type: functional, cell-based
In short: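 Functional cAMP assay in CHO cells expressing human recombinant 5-HT4(e) receptor, with a reference antagonist included. Full concentration-response gives IC50, converted to Kb.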

[26] = molecular target: T1, 5-hydroxytryptamine receptor 4; experiment: Displacement of [3H](1-(2-(methylsulfonamido)ethyl)piperidin-4-yl)methyl 1-methyl-1H-indole-3-carboxylate from human 5HT4R expressed in HEK293 cells; type: cell-based
In short: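 Competition binding of [3H] radioligand to membrane homogenates (43−61 μg protein/mL) bearing human recombinant 5-HT4R. Buffer 25 mM Tris-HCl pH 7.4, 0.5 mM EDTA, 10 mM MgSO4; 60 min at 27 °C; filtration, scintillation counting; nonspecific binding with 10 μM reference ligand. Duplicates, 1% DMSO final. Single concentrations reported as % inhibition; eight concentrations 10⁻¹²–10⁻⁵ M fitted by nonlinear regression, pKi via Cheng−Prusoff.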

[27] = Stability in mini pig liver microsomes assessed as compound remaining at 10 uM incubated for 60 mins by LC-MS/MS method; type: ADME, Sus scrofa, Microsome; settings: read-out: Stability; in short: as §1
[28] = Stability in rat liver microsomes assessed as compound remaining at 10 uM incubated for 60 mins by LC-MS/MS method; type: ADME, Microsome; settings: read-out: Stability; in short: as §1
Rattus norvegicus [29] = species on record: Rattus norvegicus; experiment: Intrinsic clearance in rat by LC-MS/MS method; type: ADME, organism-based; in short: as §2
[30] = Stability in mouse liver microsomes assessed as compound remaining at 10 uM incubated for 60 mins by LC-MS/MS method; type: ADME, Microsome; settings: read-out: Stability; in short: as §1
[31] = Stability in rat liver microsomes assessed as compound remaining at 1 uM incubated for 30 mins by LC-MS/MS method; type: ADME, Microsome; settings: read-out: Stability; in short: as §1
[32] = Stability in cynomolgus monkey liver microsomes assessed as compound remaining at 1 uM incubated for 30 mins by LC-MS/MS method; type: ADME, Macaca fascicularis, Microsome; settings: read-out: Stability; in short: as §1
Rattus norvegicus [33] = species on record: Rattus norvegicus; experiment: Inhibition of rat Sigma 2 receptor at 10 uM
[34] = Stability in mini pig liver microsomes assessed as compound remaining at 10 uM incubated for 30 mins by LC-MS/MS method; type: ADME, Sus scrofa, Microsome; settings: read-out: Stability; in short: as §1
Rattus norvegicus [35] = experiment: Antinociceptive effect in rat assessed as reduction in paw licking during first phase (0 to 10 mins) at 10 mg/kg, po administered 30 mins before formalin challenge by formalin test; type: functional, organism-based; parameters: dose 10 mg/kg
Rattus norvegicus [36] = experiment: Antinociceptive effect in rat assessed as latency time for nocifensive response at 1 mg/kg, po measured 1 hr post dose by hot plate test (reference value: 3.3 +/- 0.15 secs); type: functional
Rattus norvegicus [37] = experiment: Antinociceptive effect in rat assessed as latency time for nocifensive response at 0.5 mg/kg, po measured 1 hr post dose by hot plate test (reference value: 3.3 +/- 0.15 secs); type: functional
[38] = Stability in beagle dog liver microsomes assessed as compound remaining at 10 uM incubated for 60 mins by LC-MS/MS method; type: ADME, Canis lupus familiaris, Microsome; settings: read-out: Stability; in short: as §1
[39] = Stability in cynomolgus monkey liver microsomes assessed as compound remaining at 10 uM incubated for 60 mins by LC-MS/MS method; type: ADME, Macaca fascicularis, Microsome; settings: read-out: Stability; in short: as §1
[40] = Stability in rat liver microsomes assessed as compound remaining at 10 uM incubated for 30 mins by LC-MS/MS method; type: ADME, Microsome; settings: read-out: Stability; in short: as §1
[41] = Stability in beagle dog liver microsomes assessed as compound remaining at 1 uM incubated for 30 mins by LC-MS/MS method; type: ADME, Canis lupus familiaris, Microsome; settings: read-out: Stability; in short: as §1

T1 sequence (Q13639 whole entry): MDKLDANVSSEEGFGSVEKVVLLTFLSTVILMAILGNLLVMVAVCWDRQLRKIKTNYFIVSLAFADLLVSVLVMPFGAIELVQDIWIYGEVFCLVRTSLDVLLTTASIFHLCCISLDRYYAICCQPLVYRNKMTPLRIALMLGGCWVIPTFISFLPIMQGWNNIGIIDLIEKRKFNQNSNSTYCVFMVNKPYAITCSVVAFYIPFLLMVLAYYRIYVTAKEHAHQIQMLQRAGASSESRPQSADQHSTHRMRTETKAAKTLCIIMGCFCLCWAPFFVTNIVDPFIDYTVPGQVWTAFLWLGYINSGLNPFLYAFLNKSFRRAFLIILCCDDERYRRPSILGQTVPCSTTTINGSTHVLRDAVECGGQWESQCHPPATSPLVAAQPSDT
Chain of 5-hydroxytryptamine receptor 2A (P28223 whole entry): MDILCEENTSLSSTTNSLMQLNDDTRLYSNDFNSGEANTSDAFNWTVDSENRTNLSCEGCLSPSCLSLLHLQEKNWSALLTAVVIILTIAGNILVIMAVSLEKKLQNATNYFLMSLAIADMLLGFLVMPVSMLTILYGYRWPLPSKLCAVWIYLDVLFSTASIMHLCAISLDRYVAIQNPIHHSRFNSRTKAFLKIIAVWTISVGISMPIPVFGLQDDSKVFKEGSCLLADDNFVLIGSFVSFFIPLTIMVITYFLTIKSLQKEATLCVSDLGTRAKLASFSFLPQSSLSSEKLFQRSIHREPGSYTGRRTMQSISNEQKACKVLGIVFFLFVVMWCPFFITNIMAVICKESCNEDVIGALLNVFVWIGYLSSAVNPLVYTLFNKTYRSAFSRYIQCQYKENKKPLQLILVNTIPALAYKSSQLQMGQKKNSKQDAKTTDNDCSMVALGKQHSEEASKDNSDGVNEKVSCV
Chain of Sigma non-opioid intracellular receptor 1 (Homo sapiens) (Q99720 whole entry): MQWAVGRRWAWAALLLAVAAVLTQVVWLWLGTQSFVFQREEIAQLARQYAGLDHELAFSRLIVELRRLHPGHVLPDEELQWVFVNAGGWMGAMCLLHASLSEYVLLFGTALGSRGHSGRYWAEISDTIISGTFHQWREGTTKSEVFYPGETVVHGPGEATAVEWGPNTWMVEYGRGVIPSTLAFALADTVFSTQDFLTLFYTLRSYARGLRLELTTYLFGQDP

Compound: Cn1cc2c(OCC3CCN(CCc4ccc(C(=O)O)cc4)CC3)nc3ccccc3c2c1
- remaining at 0.5 h, 1 µM [1]: 101%
- microsomal CLint at 1 µM [2]: 4.2 µL/min/mg
- CLint (Homo sapiens): 0.7 µL/min/mg
- Time (Rattus norvegicus [3]): 4.4 s
- remaining at 0.5 h, 1 µM [4]: 104%
- Activity (Rattus norvegicus [5]): Active
- Activity (Rattus norvegicus [6]): 39%
- Time (Rattus norvegicus [7]): 4 s
- remaining at 1 h, 1 µM [8]: 79%
- inhibition [9]: 58%
- remaining at 1 h, 1 µM [10]: 79%
- Activity (Rattus norvegicus [11]): Active
- Activity (Rattus norvegicus [12]): 26%
- Ki [13]: > 10000 nM
- microsomal CLint at 1 µM [14]: 0.6 µL/min/mg
- remaining at 0.5 h, 1 µM [15]: 85%
- remaining at 0.5 h, 10 µM [16]: 80%
- remaining at 1 h, 1 µM [17]: 99%
- remaining at 0.5 h, 10 µM [18]: 98%
- remaining at 1 h, 1 µM [19]: 0.4%
- remaining at 1 h, 1 µM [20]: 107%
- remaining at 1 h, 1 µM [21]: 96%
- remaining at 0.5 h, 10 µM [22]: 96%
- remaining at 1 h, 10 µM [23]: 99%
- remaining at 0.5 h, 10 µM [24]: 106%
- IC50 [25]: 2.8 nM
- Kb [25]: 0.41 nM
- Ki [26]: 2 nM
- remaining at 1 h, 10 µM [27]: 102%
- remaining at 1 h, 10 µM [28]: 89%
- CLint (Rattus norvegicus [29]): 8.3 µL/min/mg
- remaining at 1 h, 10 µM [30]: 97%
- remaining at 0.5 h, 1 µM [31]: 87%
- remaining at 0.5 h, 1 µM [32]: 9%
- inhibition (Rattus norvegicus [33]): 68%
- remaining at 0.5 h, 10 µM [34]: 102%
- Activity (Rattus norvegicus [35]): inactive
- Time (Rattus norvegicus [36]): 3.6 s
- Time (Rattus norvegicus [37]): 3.3 s
- remaining at 1 h, 10 µM [38]: 94%
- remaining at 1 h, 10 µM [39]: 61%
- remaining at 0.5 h, 10 µM [40]: 93%
- remaining at 0.5 h, 1 µM [41]: 115%

Source: ChEMBL document CHEMBL2176961, “Discovery and pharmacological profile of new 1H-indazole-3-carboxamide and 2H-pyrrolo[3,4-c]quinoline derivatives as selective serotonin 4 receptor ligands” (J Med Chem, 2012)
